Among the data in ChEMBL document CHEMBL4513216, “Probing the Open Global Health Chemical Diversity Library for Multistage-Active Starting Points for Next-Generation Antimalarials” (ACS Infect Dis, 2020) are cytotoxicity values, retold here.

The nature of the data set: Toxicity liver stage against HepG2, at 10uM. It is filed as cell-based. Also on record: test concentration 10 uM, cell line HepG2-A16-CD81EGFP. The settings on record: human, HepG2-A16-CD81EGFP cells; read-out: INHIBITION
The method in brief: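 Uninfected HepG2-A16-CD81EGFP cells, 3 × 10^3 per well, 1536-well, plated on prespotted compound at 10 μM final, parasite-free screening media added to match infected plates; puromycin 10 μM positive, DMSO 0.5% negative; run in parallel with 48 h PbLuc assay at 37 °C, 5% CO2; viability by CellTiter-Glo luminescence, normalized to controls.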
Take `CCCNC(=O)COc1cccc(-c2nc(C(C)C)no2)c1`: the cytotoxicity at 10 µM was -77.9%.

In the case of `CCOC(=O)CN1CCC2(CC1)CC(=O)c1ccc3ccccc3c1O2`, the cytotoxicity at 10 µM amounted to 3.33%. Under `COC(=O)N1CC[C@@]2(C1)[C@H](OC)CN(c1ccccc1)S2(=O)=O` stands 5.78%.

For `COc1cccc(-c2nc(C)c(C(=O)NCCC(=O)O)s2)c1`, the cytotoxicity at 10 µM worked out at 8.69%. Take `O=C(CCc1nc2cc(Br)cnc2[nH]1)NCCCN1CCOCC1`: the cytotoxicity at 10 µM was -2.67%. In the case of `CCCS(=O)(=O)c1ccc(N2CCN(Cc3ccccc3)CC2)nn1`, the cytotoxicity at 10 µM is -5.93%. In the case of `O=C(NCC(O)(c1cccs1)C1CC1)NC1CCCCC1` (stereo unspecified), the cytotoxicity at 10 µM was -2.25%. For `Cc1noc(C)c1S(=O)(=O)NCC(C)(O)c1ccc2c(c1)OCO2` (stereo unspecified) the value was 0.331%; for `O=C(Nc1cccnc1)C1CCN(c2cc(-n3ccnc3)ncn2)CC1`, -3.3%; for `O=C(NCCNc1cc(-n2cccc2)ncn1)c1cccs1`, -2.56%.

In the case of `CCOCC(=O)NCCC(O)c1ccoc1` (stereo unspecified), the cytotoxicity at 10 µM was -4.59%. For `CNC(=O)CS(=O)(=O)C1CCN(S(=O)(=O)c2cccc(C(C)=O)c2)CC1` the value was 5.85%.

As for `COCCN1C(=O)C2(CCC(C(=O)Nc3ccc(C)cc3)CC2)N=C1C` (stereo unspecified), the cytotoxicity at 10 µM came out at 12.3%. For `CCNC(=O)CC1CC2(CCN(C(C)=O)CC2)c2cc(F)ccc21` (stereo unspecified) the value was 6.83%; for `CCN(CC)[C@H]1COC[C@@H]2CN(Cc3cnn(C)c3)C[C@@H]21`, 11.5%.

Turning to `Cc1cc(CN2C[C@@H]3COC[C@]3(COCC(=O)N(C)C)C2)no1`, the cytotoxicity at 10 µM was determined as 1.44%. `Cc1ccc(CN2CCC3(CC(C(=O)NCC4CC4)=NO3)C2)cc1C` (stereo unspecified): the cytotoxicity at 10 µM turned out to be 3.84%. For `CCn1ncc(Nc2[nH]cnc3nncc2-3)c1C` the value was 7.29%; for `Cc1cc(-c2cncnc2)nc(C2CCCN2S(C)(=O)=O)n1` (stereo unspecified), -6.21%; for `CNc1cc(C2CCCN2Cc2ccccc2C(=O)O)ccn1` (stereo unspecified), -5.28%. Consider `Cc1ccccc1C(C#N)NC(=O)CCCOc1cccnc1` (stereo unspecified), for which the cytotoxicity at 10 µM was -0.398%.

As for `Cc1nnc(CN2CCCCC2c2nc(-c3ccccc3)no2)s1` (stereo unspecified), the cytotoxicity at 10 µM was -48.5%. For `CC1CCCN(C(=O)c2cn(-c3ccc(C(F)(F)F)cn3)nn2)C1` (stereo unspecified) the value was -51.3%; for `CN1CCN(C(=O)c2cccs2)Cc2ccccc21`, -43.9%; for `O=C(CCSc1ccccc1F)N1CCN(c2cnccn2)CC1`, -51.7%. Turning to `Cc1nc(-c2ccc(CC(=O)N3CCN(C(=O)C(C)C)CC3)cc2)cs1`, the cytotoxicity at 10 µM came to 12.8%. Regarding `Cc1cc(C)nc(NC2CC(=O)N(C(C)(C)C)C2)n1` (stereo unspecified), the cytotoxicity at 10 µM was -5.81%.

Take `c1ncc2c(n1)CN(Cc1cn3ccsc3n1)CC2`: the cytotoxicity at 10 µM worked out at 11.3%. For `c1ccc(N2CCC(NCc3cccc4cn[nH]c34)C2)cc1` (stereo unspecified) the value was 13.6%. In the case of `O=C(c1ccc(-n2ccnc2)cc1)N1CCCC1`, the cytotoxicity at 10 µM was -7.55%.

Turning to `Cc1nc(C)n(CC2CCCCN2CCCO)n1` (stereo unspecified), the cytotoxicity at 10 µM was 4.37%. Under `O=C(CN1CCc2ccccc21)NCc1ccc(Cl)cc1` stands 12.4%. Under `CCOC(C)c1noc(CN2CCNCC2)n1` (stereo unspecified) stands 1.03%. As for `CN(C)c1cccc(C(=O)Nc2cn(C)c(=O)n(C)c2=O)c1`, the cytotoxicity at 10 µM was 3.34%.

For the molecule `COc1ccc(CNC(=O)NCCc2nc(C)c(C)s2)cn1`, the cytotoxicity at 10 µM was -0.0813%.

As for `COc1ncccc1C(=O)N1CCCC1c1c(C)n[nH]c1C` (stereo unspecified), the cytotoxicity at 10 µM amounted to 10.7%. Turning to `CC(C)N(C)S(=O)(=O)N1CCCC1C(=O)N1CCSCC1` (stereo unspecified), the cytotoxicity at 10 µM was -16.5%. Under `CC(c1nnc(-c2ccccc2)o1)N1CCC(Nc2ccccc2)CC1` (stereo unspecified) stands 5.1%.

With `Cc1ccc(CNCc2nnc3n2CCCC3C(F)(F)F)s1` (stereo unspecified), the cytotoxicity at 10 µM came out at 20.7%. For `Cc1n[nH]c(C2CN(C(=O)c3cc(Cl)c[nH]3)CCO2)n1` (stereo unspecified) the value was 3.95%. As to `CC(O)CN1CCC(CNCc2ccc(S(C)(=O)=O)cc2)CC1` (stereo unspecified), the cytotoxicity at 10 µM is -21.4%.

As to `CC(C)Cn1c2c(ccc1=O)CC(NC(=O)c1ccsc1)CC2` (stereo unspecified), the cytotoxicity at 10 µM is -109%. Under `COC[C@@]12CCC[C@@H]1CN(C(=O)Cc1ccco1)C2` stands -102%. Under `Cc1occc1C(=O)N1CCC2(CC1)C(c1cnn(C)c1)CC(=O)N2C` (stereo unspecified) stands 5.66%; under `O=c1cc(Cn2cncn2)nc2n1CCCN(CC1CC1)C2`, -2.65%. For `Cc1ncc(CN2CCN(C(=O)N(C)C)[C@@H]3CS(=O)(=O)C[C@@H]32)cn1` the value was 7.86%; for `Cc1cc(-c2c(C)c(-c3cnn(C)c3)nc(N)c2C#N)oc1C`, -93.5%. As to `CCCOC(=O)N1CCCC(c2nnc(CN3CCOCC3)n2C)C1` (stereo unspecified), the cytotoxicity at 10 µM worked out at 2.19%.

For `CC(Nc1nc(-c2ccccc2)nc2c1CCNCC2)c1cccnc1` (stereo unspecified), the cytotoxicity at 10 µM was -0.587%. As for `CCc1ccc(CN2CCN(C)C3(CCC(=O)N(CC4CC4)CC3)C2)o1` (stereo unspecified), the cytotoxicity at 10 µM was -2.77%. Consider `CCc1cc(NCCC(F)(F)F)nc(N2CCOCC2)n1`, for which the cytotoxicity at 10 µM was -4.65%. Regarding `COc1ccccc1S(=O)(=O)N1CCC2(CC1)[C@H](O)C[C@@H]2O`, the cytotoxicity at 10 µM stood at 9.12%. With `CC(c1ccon1)N(C)C(=O)C1CCN(C2CCCCC2)CC1` (stereo unspecified), the cytotoxicity at 10 µM is -20.2%. Under `CC(C)(O)CCc1cccc(C(=O)NCCC2=CSC3=NCCCN23)c1` stands 9.17%; under `CCC(CO)N(Cc1ccccn1)C(=O)c1ccc(CSC)o1` (stereo unspecified), -5.06%; under `CC(=O)N1CCc2c(nc(N(C)C)nc2N(C)CCO)C1`, -2.48%. Under `Fc1ccc(N2CCN(CCCc3cn[nH]c3)CC2)cc1` stands -144%. For `Cc1nc[nH]c1-c1c(-c2ccccc2)ncn1C1CCNC1` (stereo unspecified) the value was -52.4%; for `CC(C)Cc1cc(C(=O)N2CCC(C(=O)N3CCOCC3)CC2)on1`, -8.61%; for `CCCc1nnc2sc(C3CCN(CCOC)CC3)nn12`, 6.76%. For the molecule `CCc1[nH]c2c(CNC(=O)C3CCCN(C)C3)cc(C)cc2c1C` (stereo unspecified), the cytotoxicity at 10 µM is -15.6%. Under `CC(C)n1ccnc1C1CCCN(c2cc(C(=O)NC3CC3)ccn2)C1` (stereo unspecified) stands -0.352%; under `Cc1csc2c(N3CCC(NCCCc4cnn(C)c4)CC3)ncnc12`, 0.301%; under `C1CCC(c2nc3c(c(N4CC(N5CCOCC5)C4)n2)CCNCC3)C1`, -10.2%. For `CC(C)N1CCOC(CC(=O)N2CC(c3ccncc3)C2)C1` (stereo unspecified) the value was 7.44%; for `N[C@H]1CN(C(=O)c2ccccc2Oc2ccccc2)C[C@@H]1C1CC1`, -0.948%; for `O=C(CCCn1cnnn1)N1CCC(c2ccncc2)CC1`, -4.8%. Under `Cc1nc[nH]c1CN1CCCC(CNC(=O)c2ccc(N)nc2)C1` (stereo unspecified) stands 1.56%; under `CCNC(=O)N1C[C@@H](NC(C)=O)[C@H](c2ccc(C)o2)C1`, -8.82%; under `Cc1ccccc1CCC1CCCN(Cc2c(C)[nH]c(=O)[nH]c2=O)C1` (stereo unspecified), 5%. For `c1nc2c(c(NCCCn3cncn3)n1)CCN(CC1CCOC1)CC2` (stereo unspecified), the cytotoxicity at 10 µM was -10.6%.

With `Cc1ccc(C)c(OC(C)C(=O)Nc2cccnc2)c1` (stereo unspecified), the cytotoxicity at 10 µM turned out to be 7.39%. Under `CCN(Cc1ccoc1)Cc1nc(COC)no1` stands -0.566%. For `CNc1ncc(C(=O)N2CCCC(CO)(CCCOC)C2)cn1` (stereo unspecified) the value was -44.4%. Under `C/C=C(\C)CN(CCN1CCOCC1)Cc1ccco1` stands 11.1%; under `CCOC(=O)N1CCN(C(=O)C(CC)n2cccn2)CC1` (stereo unspecified), -0.193%; under `COc1ncccc1NC(=O)N(C1CC1)C(C)C(C)C` (stereo unspecified), 8.42%. As to `Cn1cc(NC(=O)N2CCC(OCc3ccccc3)CC2)ccc1=O`, the cytotoxicity at 10 µM is -5.75%. Under `COc1ccccc1OCCNCc1c(C(C)C)nn(C)c1N(C)C` stands -12.8%; under `COc1cc(CNCCc2cnn(C)c2)cc(OC)c1OC`, -9.51%.

For the molecule `O=C(c1ccc(NC2CC2)nc1)N1CCCC(n2ccnc2)C1` (stereo unspecified), the cytotoxicity at 10 µM is -3.81%.

As for `COc1ccccc1OCC(=O)NS(=O)(=O)c1ccc(Cl)s1`, the cytotoxicity at 10 µM was -4.93%. For `Cc1ccc(C(=O)NC2CCN(C(=O)Nc3ccncc3)CC2)o1` the value was 1.48%; for `CN(C(=O)c1cccc(Cl)c1)C1CCN(c2ccccn2)CC1`, -8.8%. In the case of `Cc1nc(CN(C)C2CCN(Cc3ccc4c(c3)CCC4)C2)no1` (stereo unspecified), the cytotoxicity at 10 µM was -18.2%.

For `O=C(c1cc2c(s1)CCC2)N1CCCCC1Cn1cccn1` (stereo unspecified), the cytotoxicity at 10 µM was -4.86%.

`Cn1ccc(C(=O)N2CCN(c3ncccn3)CC2)cc1=O`: the cytotoxicity at 10 µM is -11.6%. As to `Cn1ccnc1C(=O)N1C[C@@H]2CCN(c3cnccn3)C[C@@H]2C1`, the cytotoxicity at 10 µM is -97%. For `O=C1COC2(COCCN(c3ccccn3)C2)CN1c1cccc(F)c1` (stereo unspecified) the value was -103%; for `CCN1C[C@@H]2CN(C(=O)NCc3ccccc3)CCC[C@]2(C(=O)O)C1`, 3.47%; for `Cc1cnc(N2C[C@H]3CN(Cc4csc(C)n4)C(=O)[C@H]3C2)nc1`, 12%. As to `CO[C@H]1CN(CC2CC2)[C@@H]2CCCO[C@H]12`, the cytotoxicity at 10 µM is -118%.

As for `O=C(Nc1cccnc1)[C@H]1CN(Cc2ccco2)C[C@H]2OCC[C@@H]12`, the cytotoxicity at 10 µM was -114%. Under `CN1CC2(CCN(C(=O)c3cccnc3)CC2)c2cccc(F)c21` stands 6.17%; under `CCOc1ccc(CN2CC[C@@H]3CC[C@H](C2)N3)cc1CO`, 5.99%.

On to `CN(C)S(=O)(=O)N1C[C@H]2CC[C@@H](C1)N(Cc1ccc3[nH]ccc3c1)C2`, for which the cytotoxicity at 10 µM was determined as 3.07%.
